Laboratory results: ChEMBL document CHEMBL1687792, “vanM, a new glycopeptide resistance gene cluster found in Enterococcus faecium” (2010)
In brackets after ≈: the same amount, converted by molar mass. Activity calls are given as the source filed them. The calls are words filed in the database; no cut-off is given here.

Legend:
[1] = system: Enterococcus faecium; assay: Antimicrobial activity against rifampin-, fusidic acid-resistant Enterococcus faecium BM-4105 by Etest; format: functional
Method in brief: (§1)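 MIC by Etest on Mueller-Hinton agar, run per manufacturer's instructions and interpreted by CLSI recommendations. Same method for donor, recipient (BM4105RF, Fusr Rifr) and transconjugants. Transconjugants came from filter mating and were selected on BHI agar with rifampin (100 μg/ml) or fusidic acid (10 μg/ml) plus vancomycin (10 μg/ml).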

[2] = system: Enterococcus faecium; assay: Antimicrobial activity against Enterococcus faecium BM-0661 transconjugant by Etest; format: functional; method in brief: as §1
[3] = system: Enterococcus faecium; assay: Antimicrobial activity against glycopeptide-resistant Enterococcus faecium isolate HS0761 harboring MLST sequence type ST78 and pulsotype C expressing vanM gene cluster isolated from urine of patient by Etest
[4] = system: Enterococcus faecium; assay: Antimicrobial activity against glycopeptide-resistant Enterococcus faecium isolate HS0847 harboring MLST sequence type ST78 and pulsotype E expressing vanM gene cluster isolated from urine of patient by Etest
[5] = system: Enterococcus faecium; assay: Antimicrobial activity against glycopeptide-resistant Enterococcus faecium isolate HS05417 harboring MLST sequence type ST17 and pulsotype A expressing vanA gene cluster isolated from urine of patient by Etest
[6] = system: Enterococcus faecium; assay: Antimicrobial activity against glycopeptide-resistant Enterococcus faecium isolate HS05446 harboring MLST sequence type ST17 and pulsotype B expressing vanA gene cluster isolated from urine of patient by Etest
[7] = system: Enterococcus faecium; assay: Antimicrobial activity against glycopeptide-resistant Enterococcus faecium isolate HS06188 harboring MLST sequence type ST78 and pulsotype A expressing vanA gene cluster isolated from urine of patient by Etest
[8] = system: Enterococcus faecium; assay: Antimicrobial activity against glycopeptide-resistant Enterococcus faecium isolate HS07261 harboring MLST sequence type ST78 and pulsotype D expressing vanM gene cluster isolated from urine of patient by Etest
[9] = system: Enterococcus faecium; assay: Antimicrobial activity against glycopeptide-resistant Enterococcus faecium isolate HS08369 harboring MLST sequence type ST18 and pulsotype G expressing vanM gene cluster isolated from urine of patient by Etest
[10] = system: Enterococcus faecium; assay: Antimicrobial activity against glycopeptide-resistant Enterococcus faecium isolate HS0649 harboring MLST sequence type ST17 and pulsotype B expressing vanA gene cluster isolated from exudate of patient by Etest
[11] = system: Enterococcus faecium; assay: Antimicrobial activity against glycopeptide-resistant Enterococcus faecium isolate HS0661 harboring MLST sequence type ST78 and pulsotype C expressing vanM gene cluster isolated from exudate of patient by Etest
[12] = system: Enterococcus faecium; assay: Antimicrobial activity against glycopeptide-resistant Enterococcus faecium isolate HS08257 harboring MLST sequence type ST341 and pulsotype F expressing vanM gene cluster isolated from urine of patient by Etest
[13] = system: Enterococcus faecalis; assay: Induction of VanM gene cluster in glycopeptide-resistant Enterococcus […] isolate HS0661 harboring MLST sequence type ST78 and pulsotype C expressing vanM gene cluster isolated from exudate of patient assessed as UDP-MurNAc-tetrapeptide-D-lactate at 50 ug/mL by LC-MS method; format: functional, organism-based
Method in brief: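 Efm-HS0661 was grown in BHI broth to OD650 0.4, then exposed to glycopeptide at 50 μg/ml for a further 120 min. Peptidoglycan precursors were extracted and separated on a C18 column at 30 μl/min using a linear gradient over 18 min. Eluent A was 10 mM ammonium acetate, pH 5; eluent B was 2% acetonitrile in the same buffer. Precursors were identified by MS from fragments at m/z 562 and 747.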

| SMILES | MIC [1] | MIC [2] | MIC [3] | MIC [4] | MIC [5] | MIC [6] | MIC [7] | MIC [8] | MIC [9] | MIC [10] | MIC [11] | MIC [12] | Activity [13] |
| --- | --- | --- | --- | --- | --- | --- | --- | --- | --- | --- | --- | --- | --- |
| C[C@H]1c2cccc(O)c2C(=O)C2=C(O)[C@]3(O)C(=O)C(C(N)=O)=C(O)[C@@H](N(C)C)[C@@H]3[C@@H](O)[C@@H]21.O [DOXYCYCLINE] | 0.094 µg/mL | 0.094 µg/mL | 0.125 µg/mL | 0.094 µg/mL | 0.19 µg/mL | 6 µg/mL | 0.125 µg/mL | 0.19 µg/mL | 32 µg/mL | 6 µg/mL | 0.125 µg/mL | 0.19 µg/mL | – |
| CC(=O)NC[C@H]1CN(c2ccc(N3CCOCC3)c(F)c2)C(=O)O1 [LINEZOLID] | 1.5 µg/mL (≈ 4.45 µM) | 1 µg/mL (≈ 2.96 µM) | 1.5 µg/mL (≈ 4.45 µM) | – | 1.5 µg/mL (≈ 4.45 µM) | 1.5 µg/mL (≈ 4.45 µM) | 1.5 µg/mL (≈ 4.45 µM) | 1.5 µg/mL (≈ 4.45 µM) | – | 1.5 µg/mL (≈ 4.45 µM) | 1.5 µg/mL (≈ 4.45 µM) | – | – |
| O=C1CN(/N=C/c2ccc([N+](=O)[O-])o2)C(=O)N1 [NITROFURANTOIN] | 16 µg/mL (≈ 67.2 µM) | 16 µg/mL (≈ 67.2 µM) | 64 µg/mL (≈ 269 µM) | 64 µg/mL (≈ 269 µM) | 128 µg/mL (≈ 537 µM) | 16 µg/mL (≈ 67.2 µM) | 128 µg/mL (≈ 537 µM) | 128 µg/mL (≈ 537 µM) | 32 µg/mL (≈ 134 µM) | > 512 µg/mL | 64 µg/mL (≈ 269 µM) | 196 µg/mL (≈ 823 µM) | – |
| CO[C@H]1/C=C/O[C@@]2(C)Oc3c(C)c(O)c4c(O)c(c(/C=N/N5CCN(C)CC5)c(O)c4c3C2=O)NC(=O)/C(C)=C\C=C\[C@H](C)[C@H](O)[C@@H](C)[C@@H](O)[C@@H](C)[C@H](OC(C)=O)[C@@H]1C [RIFAMPIN] | > 32 µg/mL | > 32 µg/mL | 3 µg/mL (≈ 3.65 µM) | > 32 µg/mL | 0.25 µg/mL (≈ 0.304 µM) | 4 µg/mL (≈ 4.86 µM) | 0.19 µg/mL (≈ 0.231 µM) | > 32 µg/mL | 16 µg/mL (≈ 19.4 µM) | 4 µg/mL (≈ 4.86 µM) | 4 µg/mL (≈ 4.86 µM) | 8 µg/mL (≈ 9.72 µM) | – |
| CN[C@H](CC(C)C)C(=O)N[C@H]1C(=O)N[C@@H](CC(N)=O)C(=O)N[C@H]2C(=O)N[C@H]3C(=O)N[C@H](C(=O)N[C@H](C(=O)O)c4cc(O)cc(O)c4-c4cc3ccc4O)[C@H](O)c3ccc(c(Cl)c3)Oc3cc2cc(c3O[C@@H]2O[C@H](CO)[C@@H](O)[C@H](O)[C@H]2O[C@H]2C[C@](C)(N)[C@H](O)[C@H](C)O2)Oc2ccc(cc2Cl)[C@H]1O [VANCOMYCIN] | 0.75 µg/mL (≈ 0.518 µM) | > 256 µg/mL | > 256 µg/mL | > 256 µg/mL | > 256 µg/mL | > 256 µg/mL | > 256 µg/mL | > 256 µg/mL | > 256 µg/mL | > 256 µg/mL | > 256 µg/mL | > 256 µg/mL | Active |
